ChEMBL document CHEMBL1128288, “7-Azetidinylquinolones as antibacterial agents. 3. Synthesis, properties and structure-activity relationships of the stereoisomers containing a 7-(3-amino-2-methyl-1-azetidinyl) moiety” (J Med Chem, 1995)
Values after ≈ are worked out from the molar mass of the structure shown.

Key:
Format in all cases: functional
Enterobacter cloacae = assay: In vitro antibacterial activity measured as minimum inhibitory concentration, was evaluated on Enterobacter cloacae ATCC 23355 (Ecl).; details: Enterobacter cloacae, ATCC 23355; read-out: MIC
Proteus vulgaris = assay: In vitro antibacterial activity measured as minimum inhibitory concentration was evaluated on proteus vulgaris ATCC 8427 (Pv).; details: Proteus vulgaris, ATCC 8427; read-out: MIC
Method in brief: (§1)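 Serial 2-fold agar dilution in Mueller Hinton medium, run side by side with reference quinolones. Inoculum 10^5 cfu/mL; compound range 0.007–16 µg/mL.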

Bacillus cereus = assay: In vitro antibacterial activity measured as minimum inhibitory concentration was evaluated on Bacillus cereus ATCC 11778 (Bc).; details: Bacillus cereus, ATCC 11778; read-out: MIC; method in brief: as §1
Klebsiella pneumoniae = assay: In vitro antibacterial activity measured as minimum inhibitory concentration was evaluated on klebsiella pneumoniae ATCC 10031 (Kp).; details: Klebsiella pneumoniae, ATCC 10031; read-out: MIC
Method in brief: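 Serial 2-fold agar dilution in Mueller Hinton medium, run side by side with reference quinolones.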

Pseudomonas aeruginosa [1] = assay: In vivo efficacy as ED50 against Pseudomonas aeruginosa HS-116 by oral administration in mice.; details: Pseudomonas aeruginosa, po; read-out: ED50
Method in brief: (§2)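 Mice, 4 groups of 10, infected intraperitoneally with slightly more than the LD100 of the organism. A single oral dose was given immediately after infection, with four doses (one per group) chosen from in vitro activity. Survival was scored after one week. ED50 (total dose, mg/kg, protecting 50%) was interpolated among group survival rates.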

Enterococcus faecalis = assay: In vitro antibacterial activity measured as minimum inhibitory concentration was evaluated on Streptococcus faecalis ATCC 10541 (Sf).; details: Enterococcus faecalis, ATCC 10541; read-out: MIC; method in brief: as §1
Bacillus subtilis = assay: In vitro antibacterial activity measured as minimum inhibitory concentration was evaluated on Bacillus subtilis ATCC 6633(Bs).; details: Bacillus subtilis, ATCC 6633; read-out: MIC; method in brief: as §1
Morganella morganii = assay: In vitro antibacterial activity measured as minimum inhibitory concentration was evaluated on morganella morganii ATCC 8019 (Mm).; details: Morganella morganii, ATCC 8019; read-out: MIC; method in brief: as §1
Escherichia coli [2] = assay: In vitro antibacterial activity measured as minimum inhibitory concentration, was evaluated on Escherichia coli ATCC 23559(Ec).; details: Escherichia coli, ATCC 23559; read-out: MIC; method in brief: as §1
Staphylococcus aureus [3] = assay: In vivo efficacy as ED50 against Staphylococcus aureus HS-93 by oral administration in mice.; details: Staphylococcus aureus, po; read-out: ED50; method in brief: as §2
Escherichia coli [4] = assay: In vivo efficacy as ED50 against Escherichia coli HM-42 by oral administration in mice.; details: Escherichia coli, po; read-out: ED50; method in brief: as §2
Staphylococcus aureus [5] = assay: In vitro antibacterial activity measured as minimum inhibitory concentration was evaluated on Staphylococcus aureus ATCC 25178 (Sa).; details: Staphylococcus aureus, ATCC 25178; read-out: MIC; method in brief: as §1
[6] = tested on: Staphylococcus epidermidis; assay: In vitro antibacterial activity measured as minimum inhibitory concentration was evaluated on Staphylococcus epidermidis ATCC 155-1 (Se).; details: Staphylococcus epidermidis, ATCC 155-1; read-out: MIC; method in brief: as §1
Pseudomonas aeruginosa [7] = assay: In vitro antibacterial activity measured as minimum inhibitory concentration was evaluated on Pseudomonas aeruginosa ATCC 10145 (Pa).; details: Pseudomonas aeruginosa, ATCC 10145; read-out: MIC; method in brief: as §1

Row | Compound | MIC (Enterobacter cloacae) [µg/mL] | MIC (Proteus vulgaris) [µg/mL] | MIC (Bacillus cereus) [µg/mL] | MIC (Klebsiella pneumoniae) [µg/mL] | ED50 (Pseudomonas aeruginosa [1]) [mg/kg] | MIC (Enterococcus faecalis) [µg/mL] | MIC (Bacillus subtilis) [µg/mL] | MIC (Morganella morganii) [µg/mL] | MIC (Escherichia coli [2]) [µg/mL] | ED50 (Staphylococcus aureus [3]) [mg/kg] | ED50 (Escherichia coli [4]) [mg/kg] | MIC (Staphylococcus aureus [5]) [µg/mL] | MIC [6] [µg/mL] | MIC (Pseudomonas aeruginosa [7]) [µg/mL]
1 | CC1C(N)CN1c1c(F)c(N)c2c(=O)c(C(=O)O)cn(C3CC3)c2c1F (stereo not given) | 0.015 (≈ 0.0412 µM) | 0.06 (≈ 0.165 µM) | 0.015 (≈ 0.0412 µM) | 0.015 (≈ 0.0412 µM) | 102 | 0.06 (≈ 0.165 µM) | 0.015 (≈ 0.0412 µM) | 0.015 (≈ 0.0412 µM) | 0.015 (≈ 0.0412 µM) | 8.7 | 4.2 | 0.015 (≈ 0.0412 µM) | 0.015 (≈ 0.0412 µM) | 
2 | C[C@@H]1[C@@H](N)CN1c1c(F)cc2c(=O)c(C(=O)O)cn(-c3ccc(F)cc3F)c2c1Cl | 0.25 (≈ 0.571 µM) | 1 (≈ 2.28 µM) | 1 (≈ 2.28 µM) | 0.5 (≈ 1.14 µM) |  | 2 (≈ 4.57 µM) | 0.12 (≈ 0.274 µM) | 0.5 (≈ 1.14 µM) | 0.25 (≈ 0.571 µM) |  |  | 0.25 (≈ 0.571 µM) | 0.5 (≈ 1.14 µM) | 2 (≈ 4.57 µM)
3 | Cc1c(F)c(N2C[C@H](N)[C@H]2C)nc2c1c(=O)c(C(=O)O)cn2C1CC1 | 0.12 (≈ 0.346 µM) | 0.25 (≈ 0.722 µM) | 0.25 (≈ 0.722 µM) | 0.12 (≈ 0.346 µM) |  | 0.12 (≈ 0.346 µM) | 0.25 (≈ 0.722 µM) | 0.12 (≈ 0.346 µM) | 0.12 (≈ 0.346 µM) |  |  | 0.12 (≈ 0.346 µM) | 0.12 (≈ 0.346 µM) | 0.5 (≈ 1.44 µM)
4 | C[C@@H]1[C@@H](N)CN1c1c(F)cc2c(=O)c(C(=O)O)cn(C3CC3)c2c1Cl | 0.25 (≈ 0.683 µM) | 0.25 (≈ 0.683 µM) | 0.5 (≈ 1.37 µM) | 2 (≈ 5.47 µM) | 147 | 0.25 (≈ 0.683 µM) | 0.12 (≈ 0.328 µM) | 0.25 (≈ 0.683 µM) | 0.25 (≈ 0.683 µM) | 19.1 | 18.4 | 0.5 (≈ 1.37 µM) | 0.5 (≈ 1.37 µM) | 4 (≈ 10.9 µM)
5 | CC1C(N)CN1c1nc2c(cc1F)c(=O)c(C(=O)O)cn2-c1ccc(F)cc1F (stereo not given) |  | 1 (≈ 2.47 µM) |  | 0.06 (≈ 0.148 µM) | 140 | 1 (≈ 2.47 µM) | 0.06 (≈ 0.148 µM) |  | 0.12 (≈ 0.297 µM) | 8.9 | 3.3 |  |  | 1 (≈ 2.47 µM)
6 | CC1C(N)CN1c1c(F)cc2c(=O)c(C(=O)O)cn(-c3ccc(F)cc3F)c2c1F (stereo not given) | 0.06 (≈ 0.142 µM) | 0.5 (≈ 1.19 µM) | 0.12 (≈ 0.285 µM) | 0.06 (≈ 0.142 µM) | 61 | 1 (≈ 2.37 µM) | 0.06 (≈ 0.142 µM) | 0.12 (≈ 0.285 µM) | 0.06 (≈ 0.142 µM) | 10 | 2.3 | 0.12 (≈ 0.285 µM) | 0.12 (≈ 0.285 µM) | 1 (≈ 2.37 µM)
7 | CC1C(N)CN1c1cc2c(cc1F)c(=O)c(C(=O)O)cn2-c1ccc(F)cc1F (stereo not given) |  | 0.5 (≈ 1.24 µM) |  |  | 78 | 1 (≈ 2.48 µM) | 0.03 (≈ 0.0744 µM) |  | 0.06 (≈ 0.149 µM) | 8.1 | 6 |  |  | 2 (≈ 4.96 µM)
8 | C[C@H]1COc2c(N3CC(N(C)C)C3)c(F)cc3c(=O)c(C(=O)O)cn1c23 | 0.06 (≈ 0.166 µM) | 0.25 (≈ 0.692 µM) | 0.06 (≈ 0.166 µM) | 0.015 (≈ 0.0415 µM) |  | 2 (≈ 5.53 µM) | 0.015 (≈ 0.0415 µM) | 0.12 (≈ 0.332 µM) | 0.06 (≈ 0.166 µM) |  |  | 0.12 (≈ 0.332 µM) | 0.12 (≈ 0.332 µM) | 4 (≈ 11.1 µM)
9 | CC1C(N)CN1c1nc2c(cc1F)c(=O)c(C(=O)O)cn2C1CC1 (stereo not given) | 0.03 (≈ 0.0903 µM) | 0.06 (≈ 0.181 µM) | 0.06 (≈ 0.181 µM) | 0.03 (≈ 0.0903 µM) | 95 |  | 0.03 (≈ 0.0903 µM) | 0.03 (≈ 0.0903 µM) | 0.03 (≈ 0.0903 µM) | 13.8 | 3.5 |  |  | 0.5 (≈ 1.5 µM)
10 | C[C@H]1COc2c(N3CC(N)C3)c(F)cc3c(=O)c(C(=O)O)cn1c23 | 0.015 (≈ 0.045 µM) | 0.25 (≈ 0.75 µM) | 0.12 (≈ 0.36 µM) | 0.015 (≈ 0.045 µM) |  | 0.12 (≈ 0.36 µM) | 0.06 (≈ 0.18 µM) | 0.06 (≈ 0.18 µM) | 0.015 (≈ 0.045 µM) |  |  | 0.12 (≈ 0.36 µM) | 0.06 (≈ 0.18 µM) | 0.25 (≈ 0.75 µM)
11 | C[C@@H]1[C@@H](N)CN1c1c(F)c(N)c2c(=O)c(C(=O)O)cn(-c3ccc(F)cc3F)c2c1F | 0.12 (≈ 0.275 µM) | 0.5 (≈ 1.15 µM) | 0.12 (≈ 0.275 µM) | 0.25 (≈ 0.573 µM) |  | 0.12 (≈ 0.275 µM) | 0.03 (≈ 0.0687 µM) | 0.12 (≈ 0.275 µM) | 0.03 (≈ 0.0687 µM) |  |  | 0.06 (≈ 0.137 µM) | 0.12 (≈ 0.275 µM) | 0.5 (≈ 1.15 µM)
12 | CC1COc2c(N3CC(C)(N)C3)c(F)cc3c(=O)c(C(=O)O)cn1c23 (single isomer, unassigned) | 4 (≈ 11.5 µM) | 8 (≈ 23 µM) | 4 (≈ 11.5 µM) | 8 (≈ 23 µM) |  | 4 (≈ 11.5 µM) | 2 (≈ 5.76 µM) | 8 (≈ 23 µM) | 8 (≈ 23 µM) |  |  | 4 (≈ 11.5 µM) | 4 (≈ 11.5 µM) | 32 (≈ 92.1 µM)
